# According to ChEMBL document CHEMBL1130100, “Stabilized analogs of thymopentin. 3. Evaluation of ketomethylene pseudopeptides for antiarthritic properties” (1997):
# Several values for one entry are separate records, joined by “and”; a condition that tells them apart may be missing. Identical values can stand only once.
# Legend:
# Assay type in all cases: functional
# [1] = test system: Mus musculus; assay: Extent of paw swelling after treatment with thymopentin-5 (TP-5) compound in the Mouse Type II collagen arthritis at a dosage of 1.0 mg/kg on day 44
# Method in brief: (§1)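 DBA/1 Lac mice immunized with bovine type II collagen (100 μg) in Freund's complete adjuvant at four to six back sites, then boosted ip (100 μg) on day 21. Dosing was iv in sterile saline every second day from day 19 through day 40, 12 mice per dose. Each hind paw was measured by caliper. Result given as % of untreated swelling after subtracting age-matched normal paw.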
# [2] = test system: Mus musculus; assay: Extent of paw swelling after treatment with thymopentin-5 (TP-5) compound in the Mouse Type II collagen arthritis at 1 mg/kg on day 30.; method in brief: as §1
# [3] = test system: Mus musculus; assay: Extent of paw swelling after treatment with thymopentin-5 (TP-5) compound in the Mouse Type II collagen arthritis at a dosage of 1.0 mg/kg on day 37; method in brief: as §1
# [4] = test system: Mus musculus; assay: Extent of paw swelling after treatment with thymopentin-5 (TP-5) compound in the Mouse Type II collagen arthritis at a dosage of 1.0 mg/kg on day 40; method in brief: as §1
# [5] = test system: Mus musculus; assay: On set and incidence of arthritis in the Mouse Type II collagen model at 0.5 dose mg/kg on day 40, expressed as number of mice treated out of 12 tested
# Method in brief: (§2)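 DBA/1 Lac mice sensitized with bovine type II collagen (100 μg) in Freund's complete adjuvant, ip boost (100 μg) on day 21. Freshly dissolved compound in sterile saline was given iv every second day, day 19 through day 40, groups of 12. A mouse was scored arthritic if erythema or edema was present on any digit, paw or appendage. Incidence reported as number positive of 12.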
# [6] = test system: Mus musculus; assay: On set and incidence of arthritis in the Mouse Type II collagen model at 0.5 dose mg/kg on day 37, expressed as number of mice treated out of 12 tested; method in brief: as §2
# [7] = test system: Mus musculus; assay: On set and incidence of arthritis in the Mouse Type II collagen model following 0.5 mg/kg on day 30.; conditions: 0.5 mg/kg; method in brief: as §2
# [8] = test system: Mus musculus; assay: On set and incidence of arthritis in the Mouse Type II collagen model at 0.5 dose mg/kg on day 44, expressed as number of mice treated out of 12 tested; method in brief: as §2
# [9] = test system: Rattus norvegicus; assay: extent of paw swelling following treatment with the compound in the rat adjuvant arthritis model observed on day 12 at 0.050 mg/kg dose; conditions: dose 0.05 mg/kg
# Method in brief: (§3)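 Rat adjuvant arthritis with iv dosing every second day, starting 2 days before the adjuvant/antigen challenge. Initial doses ranged 0.05 to 0.50 mg/kg, eight rats per dose. Each hind paw was measured by caliper. Swelling minus age-matched normal paw, expressed as % of untreated animals.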
# [10] = test system: Mus musculus; assay: Extent of paw swelling after treatment with thymopentin-5 (TP-5) compound in the Mouse Type II collagen arthritis at a dosage of 0.01 mg/kg on day 44; conditions: 0.01 mg/kg; method in brief: as §1
# [11] = test system: Rattus norvegicus; assay: extent of paw swelling following treatment with the compound in the rat adjuvant arthritis model observed on day 16 at 0.050 mg/kg dose; conditions: dose 0.05 mg/kg; method in brief: as §3
# [12] = test system: Rattus norvegicus; assay: extent of paw swelling following treatment with the compound in the rat adjuvant arthritis model observed on day 19 at 0.050 mg/kg dose; conditions: dose 0.05 mg/kg; method in brief: as §3
# [13] = test system: Rattus norvegicus; assay: extent of paw swelling following treatment with the compound in the rat adjuvant arthritis model observed on day 16 at 0.075 mg/kg dose; method in brief: as §3
# [14] = test system: Rattus norvegicus; assay: extent of paw swelling following treatment with the compound in the rat adjuvant arthritis model observed on day 19 at 0.075 mg/kg dose; method in brief: as §3
# [15] = test system: Rattus norvegicus; assay: extent of paw swelling following treatment with the compound in the rat adjuvant arthritis model observed on day 12 at 0.075 mg/kg dose; method in brief: as §3
# [16] = test system: Mus musculus; assay: On set and incidence of arthritis in the Mouse Type II collagen model at 0.5 dose mg/kg on day 44, expressed as ratio of number treated to that of control; method in brief: as §2
# [17] = test system: Mus musculus; assay: On set and incidence of arthritis in the Mouse Type II collagen model at 0.5 dose mg/kg on day 37, expressed as ratio of number treated to that of control; method in brief: as §2
# [18] = test system: Rattus norvegicus; assay: extent of paw swelling following treatment with the compound in the rat adjuvant arthritis model observed on day 16 at 0.05 mg/kg dose; method in brief: as §3
# [19] = test system: Rattus norvegicus; assay: extent of paw swelling following treatment with the compound in the rat adjuvant arthritis model observed on day 12 at 0.05 mg/kg dose; method in brief: as §3
# [20] = test system: Mus musculus; assay: On set and incidence of arthritis in the Mouse Type II collagen model at 0.5 dose mg/kg on day 40, expressed as ratio of number treated to that of control; method in brief: as §2
# [21] = test system: Rattus norvegicus; assay: extent of paw swelling following treatment with the compound in the rat adjuvant arthritis model observed on day 19 at 0.05 mg/kg dose; method in brief: as §3
# [22] = test system: Mus musculus; assay: On set and incidence of arthritis in the Mouse Type II collagen model at 0.5 dose mg/kg on day 30, expressed as ratio of number treated to that of control; method in brief: as §2
# [23] = test system: Mus musculus; assay: Extent of paw swelling after treatment with thymopentin-5 (TP-5) compound in mouse type II collagen arthritis at a dosage of 1.0 mg/kg on day 30; method in brief: as §1
SMILES,No. of mice [5],No. of mice [6],No. of mice [7],No. of mice [8],No. of mice [16],No. of mice [17],No. of mice [20],other results
CC(C)[C@H](NC(=O)[C@H](CC(=O)O)NC(=O)[C@@H]1CCCN1C(=O)[C@@H](N)CCCN=C(N)N)C(=O)C[C@@H](Cc1ccccc1)C(=O)O (stereo in doubt; 1b-B),10,9,6,11,,,,Paw swelling [1]: 53%; Paw swelling [2]: 66%; Paw swelling [3]: 59%; Paw swelling [4]: 42%
CCCC[C@H](NC(=O)[C@@H](N)CCCN=C(N)N)C(=O)N[C@@H](CC(=O)O)C(=O)N[C@H](C(=O)C[C@@H](Cc1ccccc1)C(=O)O)C(C)C (stereo in doubt; 1c-A),10,9,5,8,,,,Paw swelling [9]: 0%; Paw swelling [10]: 66% and 69% and 70% and 63%; Paw swelling [11]: 100%; Paw swelling [12]: 100%
CCCC[C@H](NC(=O)[C@@H](N)CCCN=C(N)N)C(=O)N[C@@H](CC(=O)O)C(=O)N[C@H](C(=O)C[C@@H](Cc1ccccc1)C(=O)O)C(C)C (stereo in doubt; 1c-B),11,11,8,12,,,,Paw swelling [1]: 100%
CCCCC(CC(=O)[C@@H](N)CCCN=C(N)N)C(=O)N[C@@H](CC(=O)O)C(=O)NC(C(=O)C[C@H](C(=O)O)C(C)C)C(C)C (stereo in doubt; 1h-B),,,6,,9,7,,Paw swelling [13]: 100%; Paw swelling [14]: 70%; Paw swelling [15]: 0%
CCCC[C@@H](C(=O)N[C@@H](CC(=O)O)C(=O)N[C@H](C(=O)C[C@H](C(=O)O)C(C)C)C(C)C)N(C)C(=O)[C@@H](N)CCCN=C(N)N (stereo in doubt; 1m-B),,,8,,12,11,11,Paw swelling ([2]; 1 mg/kg): 100%; Paw swelling [18]: 100%; Paw swelling [19]: 0%; Paw swelling [21]: 100%
CC(C)[C@H](CC(=O)[C@H](CC(=O)O)NC(=O)[C@H](CCCCN)NC(=O)[C@@H](N)CCCN=C(N)N)C(=O)N[C@@H](Cc1ccccc1)C(=O)O (stereo in doubt; 3a-B),,,,,12,11,12,No. of mice [22]: 8; Paw swelling [23]: 100%
CC(CC(=O)[C@H](CC(=O)O)NC(=O)C(CCCCN)NC(=O)[C@@H](N)CCCN=C(N)N)C(=O)NC(Cc1ccccc1)C(=O)O (stereo in doubt; 3e-A),,,5,,12,9,11,Paw swelling ([23]; 1 mg/kg): 88% and 57% and 73% and 75%
CC(CC(=O)[C@H](CC(=O)O)NC(=O)C(CCCCN)NC(=O)[C@@H](N)CCCN=C(N)N)C(=O)NC(Cc1ccccc1)C(=O)O (stereo in doubt; 3e-B),,,10,,,11,10,Paw swelling ([23]; 1 mg/kg): 100% and 68% and 77%
